PubChem BioAssay AID602408 (Southern Research Specialized Biocontainment Screening …, 2012)
Values joined by “and” are separate entries in the source; they are usually repeats but may differ in a detail not shown here. Identical values can stand only once. Active and inactive are the calls of the source.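 The calls were made as follows: active = inhibition of phage lysis above 30%; inactive = the rest.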

Tests used:
[1] = blocking phage-mediated lysis of K1 E. coli – UTI89 strain, A600 absorbance, round 2, bacterial capsule biogenesis project, confirmation (AID 602408); settings: E. coli UTI89 K1 capsule, phage lysis, A600; at 100 µM (top of the series)
Summary of the method: (§1)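 Material – Escherichia coli K1 strain UTI89, whole bacterial cells · Buffer or medium – LB broth · Probe or stimulus – K1F phage · Dosing – 1% DMSO final · Times – 1.5 h pre-incubation, 2 h phage at 37 °C · Signal – absorbance at 600 nm (OD600) · Evaluation – Capsule-dependent phage lysis from OD600, with pre-phage OD600 flagging growth effects · Replicates – duplicates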

[2] = test system: E. coli UTI89 K1 capsule, phage lysis, A600; test: as above
Summary of the method: as §1

| SMILES | IC50 [2] | inhibition of phage lysis [1] |
| --- | --- | --- |
| O=C(NC1CCNCC1)c1ccc2ncsc2c1 |  | -6.19% (inactive) |
| [N-]=[N+]=NCCOc1ccc(-c2cc(NC(=O)c3c(F)cccc3F)c(C(=O)O)s2)cc1 | 17.5 µM |  |
| CCCc1ccc(-c2cc(NC(=O)c3c(F)cc(F)cc3F)c(C(=O)O)s2)cc1 | 15.9 µM |  |
| CCOc1ccc(-c2cc(NC(=O)c3c(F)cc(F)cc3F)c(C(=O)O)s2)cc1 | 20 µM |  |
| CCOc1ccc(-c2cc(NC(=O)c3c(F)cccc3F)c(C(=O)O)s2)cc1 | 2.8 µM and 3.73 µM |  |
| O=C(Nc1cc(-c2ccccc2)sc1C(=O)O)c1ccc2c(c1)OCCO2 | 89.1 µM |  |
| O=C(NCc1ccncc1)c1ccc2ncsc2c1 |  | -2.06% (inactive) |
| O=C(Nc1ccncc1F)c1ccc2ncsc2c1 | 18.6 µM |  |
| CC1(C(=O)O)CCC(C(=O)Nc2ccc3ccccc3c2)C1(C)C (configuration not stated) | 43.9 µM |  |
| O=C(O)c1sc(-c2ccc(OC(F)(F)F)cc2)cc1NC(=O)c1c(F)cccc1F | 9.77 µM |  |
| CC1=NN2C(=N)/C(=C\c3ccc(SCc4ccco4)o3)C(=O)N=C2S1 | 37.9 µM |  |
| CCOc1ccc(-c2cc(NC(=O)c3ccc(Br)s3)c(C(=O)O)s2)cc1 | 13.9 µM |  |
| CCOc1ccc(-c2cc(NC(=O)c3c(F)cccc3C(F)(F)F)c(C(=O)O)s2)cc1 | 52.6 µM |  |
| O=C(Nc1ncccc1O)c1ccc2ncsc2c1 |  | 0.85% (inactive) |
| CCOc1ccc(-c2cc(NC(=O)c3ccc(OC)c(OC)c3)c(C(=O)O)s2)cc1 | 59.9 µM |  |
| COc1cc2sc(NC(=O)c3ccc(Br)s3)nc2cc1F |  | -6.05% (inactive) |
| CCCCOc1ccc(-c2cc(NC(=O)c3cc(Br)c(Br)o3)c(C(=O)O)s2)cc1 | 23.3 µM |  |
| CCOc1ccc(-c2cc(NC(=O)c3cccc(F)c3)c(C(=O)O)s2)cc1 | 20.1 µM |  |

| SMILES | IC50 [2] | inhibition of phage lysis [1] |
| --- | --- | --- |
| O=C(NCc1cc([N+](=O)[O-])ccc1O)c1cccnc1Sc1ccccc1Cl | 14.8 µM |  |
| O=C(Nc1cc(-c2ccc(OCCCC(F)(F)F)cc2)sc1C(=O)O)c1cc(Br)c(Br)o1 | 32.2 µM | 12.2% (inactive) |
| O=C(Nc1cc(-c2ccccc2)sc1C(=O)O)c1cccs1 | 68.1 µM |  |
| Cc1ccc(-c2cc(NC(=O)c3cccc(F)c3)c(C(=O)O)s2)cc1 | 44.5 µM |  |
| Cc1ccc(-c2cc(NC(=O)c3c(F)cccc3F)c(C(=O)O)s2)cc1 | 21.3 µM |  |
| O=C(O)c1sc(-c2ccc(OCCCC(F)(F)F)cc2)cc1NC(=O)c1c(F)cccc1F | 10.3 µM |  |
| O=C(O)c1sc(-c2ccc(OCC(F)(F)F)cc2)cc1NC(=O)c1c(F)cc(F)cc1F | 94.9 µM |  |
| COc1ccc2nc(NC(=O)c3cccs3)sc2c1 |  | 24% (inactive) |
| O=C(Nc1cc(-c2ccccc2)sc1C(=O)O)c1ccc(Br)o1 | 42.2 µM |  |
| CCOc1ccc(-c2cc(NC(=O)c3cccc(Cl)c3)c(C(=O)O)s2)cc1 | 64.9 µM |  |
| Cc1ccc(-c2cc(NC(=O)c3ccc(Br)o3)c(C(=O)O)s2)cc1 | 11.3 µM |  |
| O=C(Nc1cc(-c2ccccc2)sc1C(=O)O)c1cccc(Cl)c1 | 85.5 µM |  |
| CC(C)c1ccc(-c2cc(NC(=O)c3cc4ccccc4o3)c(C(=O)O)s2)cc1 | 23.6 µM |  |
| O=C(O)c1sc(-c2ccc(C(F)(F)F)cc2)cc1NC(=O)c1c(F)cccc1F | 20.9 µM |  |
| COc1ccc2nc(NC(=O)c3ccco3)sc2c1 |  | 0.81% (inactive) |
| CC(C)c1ccc(-c2cc(NC(=O)c3cccc(F)c3)c(C(=O)O)s2)cc1 | 18.4 µM |  |
| O=C(NCCc1ccncc1)c1ccc2ncsc2c1 |  | 8.25% (inactive) |

The next lines start with results.

| IC50 [2] | SMILES | inhibition of phage lysis [1] |
| --- | --- | --- |
| 6.78 µM | CCCc1ccc(-c2cc(NC(=O)c3cc(Br)c(Br)o3)c(C(=O)O)s2)cc1 |  |
| 9.74 µM | O=C(Nc1cc(-c2ccc(C(F)(F)F)cc2)sc1C(=O)O)c1ccc(Br)o1 |  |
| 1.05 µM | O=C(Nc1ccncc1)c1ccc2ncsc2c1 | 17.9% (inactive) |
| 4.62 µM | O=C(Nc1ccnc(F)c1)c1ccc2ncsc2c1 |  |
| 2.01 µM | O=C(ONc1ccc(N=NC(=O)c2ccccc2O)cc1)c1ccccc1 |  |
| 8.06 µM | CCCOc1ccc(-c2cc(NC(=O)c3c(F)cc(F)cc3F)c(C(=O)O)s2)cc1 |  |
| 5.53 µM | O=C(O)c1sc(-c2ccc(OCCCC(F)(F)F)cc2)cc1NC(=O)c1c(F)cc(F)cc1F |  |
| 2.63 µM | CCCc1ccc(-c2cc(NC(=O)c3c(F)cccc3F)c(C(=O)O)s2)cc1 |  |
| 5.06 µM | CCOc1ccc2nc(NC(=O)c3ccc(Br)s3)sc2c1 |  |
| 9.72 µM | CC(C)(C)c1ccc(-c2cc(NC(=O)c3cccc(F)c3)c(C(=O)O)s2)cc1 |  |
| 3.11 µM | O=C(O)c1sc(-c2ccc(OCCC(F)(F)F)cc2)cc1NC(=O)c1c(F)cc(F)cc1F |  |
| 1.78 µM | O=C(Nc1cc(-c2ccc(OCCCC(F)(F)F)cc2)sc1C(=O)O)c1ccc(Br)o1 |  |
| < 0.78 µM | CCCCOc1ccc(-c2cc(NC(=O)c3c(F)cccc3F)c(C(=O)O)s2)cc1 |  |
| 4.85 µM | CCOc1ccc(-c2cc(NC(=O)c3ccc(Br)o3)c(C(=O)O)s2)cc1 |  |
| 7.75 µM | COc1cc(NC(=O)c2ccc3ncsc3c2)ccn1 |  |
| 6.39 µM | CCCCOc1ccc(-c2cc(NC(=O)c3c(F)cc(F)cc3F)c(C(=O)O)s2)cc1 |  |
| 8.75 µM | COc1ccc(-c2cc(NC(=O)c3ccc(Br)o3)c(C(=O)O)s2)cc1 |  |
| 4.9 µM | O=C(Nc1cc(-c2ccc(OCC(F)(F)F)cc2)sc1C(=O)O)c1ccc(Br)o1 |  |
| 0.84 µM | O=C(O)c1sc(-c2ccc(OCCC(F)(F)F)cc2)cc1NC(=O)c1c(F)cccc1F |  |
| 2.81 µM | CC(C)c1ccc(-c2cc(NC(=O)c3ccc(Br)o3)c(C(=O)O)s2)cc1 |  |
| 2.57 µM | O=C(Nc1ccnc(Cl)c1)c1ccc2ncsc2c1 |  |
| 0.84 µM | O=C(Nc1cc(-c2ccc(OCCC(F)(F)F)cc2)sc1C(=O)O)c1ccc(Br)o1 |  |
| 0.85 µM | CCCCOc1ccc(-c2cc(NC(=O)c3ccc(Br)o3)c(C(=O)O)s2)cc1 |  |
| 4.26 µM | O=C(Nc1ccnc(Br)c1)c1ccc2ncsc2c1 |  |
| 5.88 µM | CC(C)c1ccc(-c2cc(NC(=O)c3c(F)cccc3F)c(C(=O)O)s2)cc1 |  |
| 4.6 µM | O=C(Nc1cc(-c2ccc(OC(F)(F)F)cc2)sc1C(=O)O)c1ccc(Br)o1 |  |
| 2.33 µM | COc1ccc2nc(NC(=O)c3ccc(Br)s3)sc2c1 |  |
| 1.43 µM | CCCc1ccc(-c2cc(NC(=O)c3ccc(Br)o3)c(C(=O)O)s2)cc1 |  |
| 2.86 µM | O=C(O)c1sc(-c2ccc(OCC(F)(F)F)cc2)cc1NC(=O)c1c(F)cccc1F |  |
| 6.99 µM | CC(C)(C)c1ccc(-c2cc(NC(=O)c3c(F)cccc3F)c(C(=O)O)s2)cc1 |  |
